In ChEMBL document CHEMBL4346669, “Novel nannocystin A analogues as anticancer therapeutics: Synthesis, biological evaluations and structure-activity relationship studies” (Eur J Med Chem, 2019):
Activity calls are given as the source filed them. The rule behind the calls is not given here.

Key:
A549 [1] = experiment: Antiproliferative activity against human A549 cells assessed as reduction in cell viability measured after 72 hrs by MTT assay; assay type: functional, cell-based; settings: Homo sapiens, A549, 72 h; read-out: IC50
Procedure, shortened: (§1)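 Cells seeded 5×10^3/well, cultured overnight, then exposed to 10, 1, 0.1, 0.01, 0.001 and 0.0001 µM (from 10 mM DMSO stocks diluted in medium; vehicle 1% DMSO PBS) for 72 h at 37 °C. Medium replaced with 0.5 mg/mL MTT for 4 h, formazan dissolved in DMSO, A570 read. IC50 as mean ± SD of three independent experiments.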

HCT-116 = experiment: Antiproliferative activity against human HCT116 cells assessed as reduction in cell viability measured after 72 hrs by MTT assay; assay type: functional, cell-based; settings: Homo sapiens, HCT-116, 72 h; read-out: IC50; procedure, shortened: as §1
A549 [2] = experiment: Inhibition of colony formation in human A549 cells at 5 nM incubated for 3 days followed by further incubation in drug-free medium and measured after 15 days by crystal violet staining-based inverted microscopic analysis; assay type: functional, cell-based
Procedure, shortened: (§2)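 500 A549 cells/well incubated 24 h, then treated with 5, 10 or 20 nM for 3 days, followed by drug-free medium changed every 3 days. At day 15 after plating, colonies fixed in 95% ethanol 15 min, stained with 0.1% crystal violet, counted (colony = over 100 cells); mean ± SD of three independent experiments.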

A549 [3] = experiment: Inhibition of colony formation in human A549 cells at 10 to 20 nM incubated for 3 days followed by further incubation in drug-free medium and measured after 15 days by crystal violet staining-based inverted microscopic analysis; assay type: functional, cell-based; procedure, shortened: as §2
A549 [4] = experiment: Cell cycle arrest in human A549 cells assessed as accumulation at G2 phase at 30 nM after 24 hrs by propidium iodide/RNase A staining-based flow cytometric analysis (reference value: 30.02%); assay type: functional
A549 [5] = experiment: Cell cycle arrest in human A549 cells assessed as accumulation at G1 phase at 90 nM after 24 hrs by propidium iodide/RNase A staining-based flow cytometric analysis (reference value: 57.41%); assay type: functional
A549 [6] = experiment: Induction of apoptosis in human A549 cells assessed as necrotic cells at 30 nM after 12 hrs by Annexin-V FITC/propidium iodide staining based flow cytometric analysis (reference value: 1.28%); assay type: functional
A549 [7] = experiment: Induction of apoptosis in human A549 cells assessed as viable cells at 60 nM after 12 hrs by Annexin-V FITC/propidium iodide staining based flow cytometric analysis (reference value: 97.18%); assay type: functional; settings: A549, 12 h, read-out: Activity
A549 [8] = experiment: Induction of apoptosis in human A549 cells assessed as necrotic cells at 60 nM after 12 hrs by Annexin-V FITC/propidium iodide staining based flow cytometric analysis (reference value: 1.28%); assay type: functional
A549 [9] = experiment: Induction of apoptosis in human A549 cells assessed as late apoptotic cells at 60 nM after 6 hrs by Annexin-V FITC/propidium iodide staining based flow cytometric analysis; assay type: functional
Procedure, shortened: (§3)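 Time-course: A549 (2×10^5 cells/well, grown overnight) exposed to 60 nM for 6, 12 or 24 h; untreated control. Cells trypsinized, washed in cold PBS, stained 15 min with Annexin V-FITC in binding buffer, then PI, and read by flow cytometry; duplicate experiments.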

A549 [10] = experiment: Induction of apoptosis in human A549 cells assessed as viable cells at 60 nM after 24 hrs by Annexin-V FITC/propidium iodide staining based flow cytometric analysis; assay type: functional; settings: A549, 24 h, read-out: Activity; procedure, shortened: as §3
A549 [11] = experiment: Induction of apoptosis in human A549 cells assessed as increase in caspase9 expression by Western blot analysis; assay type: functional, cell-based
Procedure, shortened: (§4)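 A549 treated 30, 60 and 90 nM for 24 h; lysates normalized by BCA, 30 μg protein denatured in SDS buffer at 100 °C 8 min, SDS-PAGE, PVDF transfer, blocked in 5% milk/TBS-0.05% Tween 2 h, primary antibodies overnight at 4 °C, HRP anti-rabbit IgG 2 h, ECL detection; β-actin loading control.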

A549 [12] = experiment: Induction of apoptosis in human A549 cells assessed as increase in Bax protein expression by Western blot analysis; assay type: functional, cell-based; procedure, shortened: as §4
A549 [13] = experiment: Induction of apoptosis in human A549 cells at 60 nM by Annexin-V FITC/propidium iodide staining based flow cytometric analysis; assay type: functional, cell-based; settings: TDE = time-dependent effect
A549 [14] = experiment: Induction of apoptosis in human A549 cells assessed as reduction in Bcl-2 expression at 30 to 90 nM by Western blot analysis

Structure (SMILES): COc1cc(C[C@H]2NC(=O)[C@H](C(C)C)N(C)C(=O)/C(C)=C/C[C@@H](OC)/C(C)=C/C=C/[C@@H](C)[C@@H](c3ccccc3)OC(=O)[C@H](C(C)C)NC2=O)ccc1O
- IC50 (A549 [1]): 20.2 nM
- IC50 (HCT-116): 48.5 nM
- inhibition (A549 [2]): Active
- inhibition (A549 [3]): Active
- Activity (A549 [4]): 37.66%
- Activity (A549 [5]): 37.81%
- Activity (A549 [6]): 9.87%
- viability at 0.06 µM (A549 [7]): 66.2%
- Activity (A549 [8]): 10.19%
- Activity (A549 [9]): 5.08%
- viability at 0.06 µM (A549 [10]): 54.4%
- Activity (A549 [11]): Dose-dependent effect
- Activity (A549 [12]): Dose-dependent effect
- Activity (A549 [13]): Tde
- Activity (A549 [14]): Active
